Each structure is given as a SMILES string.

A word on the Ki: it is a dissociation constant, usually derived from enzyme kinetics or from competition with a known ligand.

The nature of the test: Inhibition of Escherichia coli methionine aminopeptidase 1. The method in brief:
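Coupled chromogenic assay at room temperature: 50 mM HEPES pH 7.5, 100 μM CoCl2, 400 μM Met-Pro-pNA substrate, 0.25–4.0 μM MetAP-1 enzyme, 10–25 μM proline aminopeptidase as coupling enzyme, varying inhibitor concentrations. pNA release read at 405 nm. Ki obtained by non-linear regression assuming a competitive steady-state model.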
With `O=C1NC(=O)C(=Cc2ccc(C(=O)O)cc2)C(=O)N1`, the inhibitory constant (Ki) worked out at 335 µM.
With `O=C1NC(=O)C(=Cc2cccc([N+](=O)[O-])c2)C(=O)N1` the figure was 29 µM; with `CN1C(=O)C(=Cc2ccc([N+](=O)[O-])cc2)C(=O)N(C)C1=O`, > 100 µM; with `O=C1NC(=S)NC(=O)C1=Cc1ccccc1`, > 100 µM.
The result for `COc1ccc(C=C2C(=O)N(C)C(=O)N(C)C2=O)cc1` reads > 100 µM.
The result for `CN1C(=O)C(=C/C=C/c2ccccc2)C(=O)N(C)C1=O` reads > 100 µM; that for `CN1C(=O)C(=Cc2cccc([N+](=O)[O-])c2)C(=O)N(C)C1=O`, > 100 µM; that for `CN(C)c1ccc(/C=C/C=C2C(=O)NC(=S)NC2=O)cc1`, 17 µM.
Take `CN1C(=O)C(=C/C=C/c2ccc(N(C)C)cc2)C(=O)N(C)C1=O`: the Ki is > 100 µM.
The result for `CN(C)c1ccc(C=C2C(=O)NC(=O)NC2=O)cc1` reads 13 µM.
Consider `CN(C)c1ccc(C=C2C(=O)NC(=S)NC2=O)cc1`, for which the Ki is > 100 µM.
The result for `O=C1NC(=O)C(=C/C=C/c2ccccc2)C(=O)N1` reads 12 µM; that for `COc1ccc(C=C2C(=O)NC(=O)NC2=O)cc1`, 25 µM.
As for `O=C1NC(=S)NC(=O)C1=Cc1ccc(F)cc1`, the Ki was > 100 µM.
With `O=C1NC(=O)C(=Cc2ccc(F)cc2)C(=O)N1` the figure was 89 µM.
With `O=C1NC(=S)NC(=O)C1=Cc1ccc(O)cc1` the figure was > 100 µM; with `CN(C)c1ccc(/C=C/C=C2C(=O)NC(=O)NC2=O)cc1`, 0.05 µM.
`COc1ccc(C=C2C(=O)NC(=S)NC2=O)cc1` registered an inhibition constant Ki of 87 µM. Compared with the last compound, the Ki is about 1700-fold higher.
The result for `O=C1NC(=O)C(=Cc2ccccc2)C(=O)N1` reads 517 µM; that for `CN1C(=O)C(=Cc2ccc(O)cc2)C(=O)N(C)C1=O`, > 100 µM.
With `O=C1NC(=O)C(=Cc2ccc(O)cc2)C(=O)N1` the figure was 4 µM.
The result for `O=C1NC(=S)NC(=O)C1=C/C=C/c1ccccc1` reads > 100 µM.
As to `CN1C(=O)C(=Cc2ccc(F)cc2)C(=O)N(C)C1=O`, the Ki is > 100 µM.
For the compound `CN1C(=O)C(=Cc2ccccc2)C(=O)N(C)C1=O`, the Ki was > 100 µM.
With `CN1C(=O)C(=Cc2ccc(N(C)C)cc2)C(=O)N(C)C1=O` the figure was > 100 µM; with `O=C1NC(=O)C(=Cc2ccc([N+](=O)[O-])cc2)C(=O)N1`, 105 µM.
The result for `CN1C(=O)C(=Cc2ccc(C(=O)O)cc2)C(=O)N(C)C1=O` reads > 100 µM; that for `O=C1NC(=S)NC(=O)C1=Cc1ccc([N+](=O)[O-])cc1`, > 100 µM; that for `O=C1NC(=S)NC(=O)C1=Cc1cccc([N+](=O)[O-])c1`, > 100 µM.
The result for `O=C1NC(=S)NC(=O)C1=Cc1ccc(C(=O)O)cc1` reads > 100 µM.

(Values after ChEMBL document CHEMBL1143905, “Synthesis of barbiturate-based methionine aminopeptidase-1 inhibitors” (Bioorg Med Chem Lett, 2008).)
